What was measured:
GFP-AR [1] = target: T1, GFP-AR (Homo sapiens, UniProt P10275); type: cell-based; conditions: murine 3108 cells expressing GFP-AR
T1 sequence (P10275 1-920): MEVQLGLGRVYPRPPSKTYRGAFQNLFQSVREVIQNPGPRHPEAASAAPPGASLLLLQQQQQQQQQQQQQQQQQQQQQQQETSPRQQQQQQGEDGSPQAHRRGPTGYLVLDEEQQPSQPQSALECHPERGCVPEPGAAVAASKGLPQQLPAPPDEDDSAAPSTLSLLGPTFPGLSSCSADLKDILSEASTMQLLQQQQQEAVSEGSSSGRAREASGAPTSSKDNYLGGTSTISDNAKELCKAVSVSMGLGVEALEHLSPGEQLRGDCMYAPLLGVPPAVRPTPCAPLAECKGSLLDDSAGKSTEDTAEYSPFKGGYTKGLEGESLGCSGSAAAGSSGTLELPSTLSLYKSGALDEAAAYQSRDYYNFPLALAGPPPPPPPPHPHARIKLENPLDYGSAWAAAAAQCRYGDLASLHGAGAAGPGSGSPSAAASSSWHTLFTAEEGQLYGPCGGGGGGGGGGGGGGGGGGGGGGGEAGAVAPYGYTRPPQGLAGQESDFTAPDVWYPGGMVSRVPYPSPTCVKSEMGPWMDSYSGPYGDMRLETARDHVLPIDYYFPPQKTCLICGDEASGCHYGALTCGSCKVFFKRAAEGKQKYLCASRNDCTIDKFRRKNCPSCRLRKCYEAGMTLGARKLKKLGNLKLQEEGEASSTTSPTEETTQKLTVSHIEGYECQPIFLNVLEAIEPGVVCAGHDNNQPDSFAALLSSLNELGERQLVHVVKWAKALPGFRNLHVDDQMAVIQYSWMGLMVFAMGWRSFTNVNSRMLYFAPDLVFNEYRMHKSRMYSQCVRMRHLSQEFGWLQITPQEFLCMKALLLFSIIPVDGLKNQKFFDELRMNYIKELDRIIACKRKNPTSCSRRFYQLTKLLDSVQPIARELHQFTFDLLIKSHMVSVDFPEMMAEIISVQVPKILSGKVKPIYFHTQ

[2] = system: H3K27ac and AR 3D chromatin contacts; test: AQuA-HiChIP; type: cell-based, human; conditions: 24 h at 20 µM, LNCaP-AR
In short: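 LNCaP-AR cells grown in DMEM, 10% FBS, penicillin-streptomycin-glutamine, 37 °C, 5% CO2. MNase-based HiChIP for AR and H3K27ac with medium-salt washes and mouse chromatin spike-in for absolute quantification (AQuA). Paired-end sequencing to at least 200 million reads. Loops were filtered by distance, minimum AQuA-CPM and connection number, merged into clusters, and ranked by summed short- and long-range contacts.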

hAR = target: T2, hAR (Homo sapiens, UniProt P10275); conditions: radioligand binding
T2 sequence (P10275 669-920 limits assumed): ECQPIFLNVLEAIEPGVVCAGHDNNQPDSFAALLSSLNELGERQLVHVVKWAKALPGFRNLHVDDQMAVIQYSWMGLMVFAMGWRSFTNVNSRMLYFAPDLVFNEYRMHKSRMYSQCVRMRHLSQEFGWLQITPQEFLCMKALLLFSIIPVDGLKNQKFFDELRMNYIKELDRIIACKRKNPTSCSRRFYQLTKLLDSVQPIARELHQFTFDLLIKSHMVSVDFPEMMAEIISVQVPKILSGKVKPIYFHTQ

[3] = Microsome metabolic assay; type: in vitro ADME; conditions: in comparison to control compounds
[4] = target: T3, progesterone receptor (PR) (Homo sapiens, UniProt P06401); test: Radioligand binding assay, progesterone receptor
T3 sequence (P06401 1-933): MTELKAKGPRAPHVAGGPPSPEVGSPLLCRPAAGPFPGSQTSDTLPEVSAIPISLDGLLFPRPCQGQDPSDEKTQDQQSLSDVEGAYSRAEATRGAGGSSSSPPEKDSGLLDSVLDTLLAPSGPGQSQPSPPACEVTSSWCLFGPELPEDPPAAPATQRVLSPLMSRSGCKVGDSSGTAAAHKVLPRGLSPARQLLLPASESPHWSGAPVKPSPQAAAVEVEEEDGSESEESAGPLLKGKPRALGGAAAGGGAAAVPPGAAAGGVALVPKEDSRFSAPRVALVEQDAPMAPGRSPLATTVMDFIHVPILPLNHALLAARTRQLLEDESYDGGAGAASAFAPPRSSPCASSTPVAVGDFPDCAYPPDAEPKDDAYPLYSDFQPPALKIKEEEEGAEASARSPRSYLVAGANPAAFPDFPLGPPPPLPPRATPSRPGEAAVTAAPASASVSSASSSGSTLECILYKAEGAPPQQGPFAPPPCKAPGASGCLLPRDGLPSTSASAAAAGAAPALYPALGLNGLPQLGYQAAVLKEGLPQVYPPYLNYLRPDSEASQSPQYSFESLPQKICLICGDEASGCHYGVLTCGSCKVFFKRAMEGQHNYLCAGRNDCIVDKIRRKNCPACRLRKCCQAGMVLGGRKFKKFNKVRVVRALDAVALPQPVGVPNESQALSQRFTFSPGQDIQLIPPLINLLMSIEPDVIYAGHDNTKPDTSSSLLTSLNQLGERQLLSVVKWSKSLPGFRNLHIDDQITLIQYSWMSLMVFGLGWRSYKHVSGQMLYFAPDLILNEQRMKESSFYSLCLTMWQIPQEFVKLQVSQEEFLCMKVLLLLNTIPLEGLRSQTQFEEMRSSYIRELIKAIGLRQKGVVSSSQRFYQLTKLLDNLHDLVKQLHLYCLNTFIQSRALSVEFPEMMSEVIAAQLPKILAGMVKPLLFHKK
In short: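 Eurofins Panlabs radioligand binding with steroid hormone receptors and their respective ligands. Buffer: 50 mM Tris-HCl, 0.8 M NaCl, 10% glycerol, 2 mM dithiothreitol, 0.1% BSA, 2% EtOH, pH 7.4. Receptor-ligand incubation, then 15 min with hydroxyapatite slurry. Samples filtered, filters washed three times and counted for specifically bound ligand. Log concentration series gave Ki and IC50.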

[5] = Solubility / precipitation in solvents; type: physicochemical
GFP-AR [6] = target: T1, GFP-AR; test: GFP-AR construct nuclear translocation in human cell lines; type: cell-based; conditions: CSS
LNCaP-AR cells = test: Cell growth; type: cell-based, human
22Rv1 cells = test: Cell growth; type: cell-based, human
[7] = Parallel Artificial Membrane Permeability Assay; type: in vitro ADME; conditions: pH 6.5
LAPC4 xenograft = LAPC4 xenograft growth in vivo; parameters: species or system mice; conditions: 20 mg/kg via oral gavage, 42 days
AR [8] = target: T4, AR (Homo sapiens, UniProt P10275); type: cell-based; conditions: VCaP, CSS and 10 nM R1881
T4 sequence (P10275 1-920): T1 sequence (P10275 1-920)

[9] = once peak concentration is reached; cited from earlier work
AR [10] = target: T4, AR; test: AR transcriptional assays of the triazole series; type: cell-based; conditions: SI Fig. S1B/C

CC1(C)C(=O)N(c2ccc(C#N)c(C(F)(F)F)c2)C(=S)N1Cc1ccc(-c2c[nH]nn2)cc1 [BG-15a]
AR translocation to the nucleus (nuclear to cytoplasmic ratio, dose response) (GFP-AR [1]): induced nuclear translocation at doses 100 nM to 10 µM | H3K27ac long-range contacts at AR loops [2]: decreased long-range acetylation contacts at AR loops | AR binding affinity (in words) (hAR): strong AR binding affinity | microsomal half-life (in words) [3]: notably high half-life | binding affinity to the PR (in words) [4]: nanomolar range binding affinity | solubility (in words) [5]: limited | AR nuclear translocation (GFP-AR construct) (GFP-AR [6]): consistently stimulated AR nuclear translocation | growth inhibition compared to enzalutamide (LNCaP-AR cells): more efficacious in inhibiting growth compared to enzalutamide | growth inhibition compared to enzalutamide (22Rv1 cells): more efficacious in inhibiting growth compared to enzalutamide | drug recovery and cell permeability (PAMPA) [7]: performed similarly to each other and enzalutamide | tumor growth (LAPC4 xenograft): inhibition of tumor growth | AR transcriptional activity (luciferase) (AR [8]): dose-dependent decrease of AR activity

CNC(=O)c1ccc(N2C(=S)N(c3ccc(C#N)c(C(F)(F)F)c3)C(=O)C2(C)C)cc1F [Enzalutamide, enzalutamide]
half-life in patients [9]: around 5 days

CC(O)(CS(=O)(=O)c1ccc(F)cc1)C(=O)Nc1ccc(C#N)c(C(F)(F)F)c1 (stereo not drawn) [bicalutamide]
H3K27ac long-range contacts at AR loops [2]: decreased long-range acetylation contacts at AR loops

Cn1cc(-c2ccc(CN3C(=S)N(c4ccc(C#N)c(C(F)(F)F)c4)C(=O)C3(C)C)cc2)nn1 [15b]
anti-AR transcriptional activity (in words) (AR [10]): dramatic loss in activity
